Results published in ChEMBL document CHEMBL4251685, “Microthecaline A, a Quinoline Serrulatane Alkaloid from the Roots of the Australian Desert Plant Eremophila microtheca” (J Nat Prod, 2018).
Calls of active or inactive are those of the source. No cut-off for these calls is given here.

Key:
Plasmodium falciparum [1] = assay: Antimalarial activity against chloroquine-sensitive Plasmodium falciparum 3D7 after 72 hrs by DAPI staining based fluorescence assay; format: functional, organism-based; settings: 3D7, 72 h
Plasmodium falciparum [2] = assay: Antimalarial activity against chloroquine-resistant Plasmodium falciparum Dd2 after 72 hrs by DAPI staining based fluorescence assay; format: functional, organism-based; settings: Dd2, 72 h
[3] = Cytotoxicity against HEK293 cells assessed as inhibition of cell growth at 80 uM after 72 hrs by alamar blue assay relative to control; format: cell-based; settings: human, read-out: GI
Procedure, shortened: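 HEK293 human embryonic kidney cells; the reported value is the average percent inhibition measured at 80 μM.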

[4] = Selectivity index, ratio of IC50 for HEK293 cells to IC50 for chloroquine-sensitive Plasmodium falciparum 3D7; format: toxicity; settings: human; read-out: Ratio IC50
[5] = Selectivity index, ratio of IC50 for HEK293 cells to IC50 for chloroquine-resistant Plasmodium falciparum Dd2; format: toxicity; settings: human; read-out: Ratio IC50
HEK293 = assay: Cytotoxicity against HEK293 cells assessed as inhibition of cell growth at 10 uM after 72 hrs by alamar blue assay; format: cell-based; settings: human, hek293, 72 h
Plasmodium falciparum [6] = assay: Antimalarial activity against chloroquine-sensitive Plasmodium falciparum 3D7 at 10 uM after 72 hrs by DAPI staining based fluorescence assay; format: functional, organism-based
Plasmodium falciparum [7] = assay: Antimalarial activity against chloroquine-resistant Plasmodium falciparum Dd2 at 10 uM after 72 hrs by DAPI staining based fluorescence assay; format: functional, organism-based

CC(C)=CCCc1cnc2c(C)cc(O)c3c2c1CC[C@H]3C
IC50 (Plasmodium falciparum [1]): 7.7 µM
IC50 (Plasmodium falciparum [2]): 17.2 µM
inhibition at 72 h, 80 µM [3]: 62%
selectivity ratio [4]: 5.2
selectivity ratio [5]: 2.3

COc1ccc(C[C@H](N)C(=O)N[C@H]2[C@@H](O)[C@H](n3cnc4c(N(C)C)ncnc43)O[C@@H]2CO)cc1 [PUROMYCIN]
selectivity ratio [4]: 9
selectivity ratio [5]: 10.5

CCN(CC)CCCC(C)Nc1ccnc2cc(Cl)ccc12 (stereo not drawn) [CHLOROQUINE]
growth inhibition (GI) (HEK293): Not Active

COc1cc(C)c2ncc(CCC=C(C)C)c3c2c1[C@H](C)CC3
Activity (Plasmodium falciparum [6]): inactive
Activity (Plasmodium falciparum [7]): inactive

C[C@H]1[C@H](OC(=O)CCC(=O)O)O[C@@H]2O[C@@]3(C)CC[C@H]4[C@H](C)CC[C@@H]1[C@@]24OO3 [ARTESUNATE]
IC50 (Plasmodium falciparum [2]): 0.001 µM
selectivity ratio [4]: 11600
selectivity ratio [5]: 10000
